In ChEMBL document CHEMBL4396885, “Thioether-based 2-aminobenzamide derivatives: Novel HDAC inhibitors with potent in vitro and in vivo antitumor activity” (Eur J Med Chem, 2019):

Tests used:
HCT-116 [1] = assay: Antiproliferative activity against human HCT116 cells assessed as growth inhibition at 8 uM after 72 hrs by CCK-8 assay relative to control; assay type: functional; settings: HCT-116, 72 h, read-out: GI
NIH3T3 = assay: Cytotoxicity against mouse NIH/3T3 cells assessed as reduction in cell viability after 72 hrs by CCK-8 assay; assay type: cell-based; settings: NIH3T3, 72 h
HeLa [2] = assay: Antiproliferative activity against human HeLa cells assessed as decrease in cell viability after 72 hrs by CCK-8 assay; assay type: functional, cell-based
Procedure, shortened: (§1)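 Cells grown to 70–85% confluence (A375, A549, HCT116 in RPMI1640; HeLa, SMMC7721 in DMEM; 10% FBS, 37 °C, 5% CO2), seeded 4000/well, dosed after 12 h across a concentration range, incubated 72 h, then CCK-8 for 1 h; absorbance at 450 nm. IC50 as mean ± SD of three separate experiments.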

HCT-116 [3] = assay: Antiproliferative activity against human HCT116 cells assessed as decrease in cell viability after 72 hrs by CCK-8 assay; assay type: functional, cell-based; settings: HCT-116, 72 h; procedure, shortened: as §1
HCT-116 [4] = assay: Antiproliferative activity against human HCT116 cells assessed as growth inhibition at 2 uM after 72 hrs by CCK-8 assay relative to control; assay type: functional; settings: HCT-116, 72 h, read-out: GI
A-375 [5] = assay: Antiproliferative activity against human A375 cells assessed as growth inhibition at 2 uM after 72 hrs by CCK-8 assay relative to control; assay type: functional; settings: A-375, 72 h, read-out: GI
SMMC-7721 [6] = assay: Antiproliferative activity against human SMMC7721 cells assessed as growth inhibition at 8 uM after 72 hrs by CCK-8 assay relative to control; assay type: functional; settings: SMMC-7721, 72 h, read-out: GI
A-375 [7] = assay: Antiproliferative activity against human A375 cells assessed as decrease in cell viability after 72 hrs by CCK-8 assay; assay type: functional, cell-based; settings: A-375, 72 h; procedure, shortened: as §1
Histone deacetylase = assay: Inhibition of HDAC in human HeLa cell nuclear extract assessed as decrease in deacetylation of FLUOR DE LYS Green substrate preincubated for 10 mins followed by substrate addition and measured after 30 mins by fluorescence based assay; assay type: cell-free
A549 [8] = assay: Antiproliferative activity against human A549 cells assessed as growth inhibition at 8 uM after 72 hrs by CCK-8 assay relative to control; assay type: functional; settings: A549, 72 h, read-out: GI
HeLa [9] = assay: Antiproliferative activity against human HeLa cells assessed as growth inhibition at 8 uM after 72 hrs by CCK-8 assay relative to control; assay type: functional; settings: read-out: GI
A-375 [10] = assay: Antiproliferative activity against human A375 cells assessed as growth inhibition at 8 uM after 72 hrs by CCK-8 assay relative to control; assay type: functional; settings: A-375, 72 h, read-out: GI
A549 [11] = assay: Antiproliferative activity against human A549 cells assessed as growth inhibition at 2 uM after 72 hrs by CCK-8 assay relative to control; assay type: functional; settings: A549, 72 h, read-out: GI
HeLa [12] = assay: Antiproliferative activity against human HeLa cells assessed as growth inhibition at 2 uM after 72 hrs by CCK-8 assay relative to control; assay type: functional; settings: read-out: GI
A549 [13] = assay: Antiproliferative activity against human A549 cells assessed as decrease in cell viability after 72 hrs by CCK-8 assay; assay type: functional, cell-based; settings: A549, 72 h; procedure, shortened: as §1
[14] = target: Histone deacetylase 3/NCoR1 (Homo sapiens, UniProt O15379); assay: Inhibition of recombinant human HDAC3/NCOR1 assessed as decrease in deacetylation of FLUOR DE LYS SIRT1 substrate preincubated for 10 mins followed by substrate addition and measured after 30 mins by fluorescence based assay; assay type: protein-complex assay
[15] = target: T1, Protein deacetylase HDAC6 (Homo sapiens, UniProt Q9UBN7); assay: Inhibition of recombinant human His tagged HDAC6 expressed in baculovirus infected insect cells assessed as decrease in deacetylation of FLUOR DE LYS SIRT1 substrate by measuring decrease in fluorescence preincubated for 10 mins followed by substrate addition and measured after 30 mins by fluorescence based assay
T1 sequence (Q9UBN7 whole entry): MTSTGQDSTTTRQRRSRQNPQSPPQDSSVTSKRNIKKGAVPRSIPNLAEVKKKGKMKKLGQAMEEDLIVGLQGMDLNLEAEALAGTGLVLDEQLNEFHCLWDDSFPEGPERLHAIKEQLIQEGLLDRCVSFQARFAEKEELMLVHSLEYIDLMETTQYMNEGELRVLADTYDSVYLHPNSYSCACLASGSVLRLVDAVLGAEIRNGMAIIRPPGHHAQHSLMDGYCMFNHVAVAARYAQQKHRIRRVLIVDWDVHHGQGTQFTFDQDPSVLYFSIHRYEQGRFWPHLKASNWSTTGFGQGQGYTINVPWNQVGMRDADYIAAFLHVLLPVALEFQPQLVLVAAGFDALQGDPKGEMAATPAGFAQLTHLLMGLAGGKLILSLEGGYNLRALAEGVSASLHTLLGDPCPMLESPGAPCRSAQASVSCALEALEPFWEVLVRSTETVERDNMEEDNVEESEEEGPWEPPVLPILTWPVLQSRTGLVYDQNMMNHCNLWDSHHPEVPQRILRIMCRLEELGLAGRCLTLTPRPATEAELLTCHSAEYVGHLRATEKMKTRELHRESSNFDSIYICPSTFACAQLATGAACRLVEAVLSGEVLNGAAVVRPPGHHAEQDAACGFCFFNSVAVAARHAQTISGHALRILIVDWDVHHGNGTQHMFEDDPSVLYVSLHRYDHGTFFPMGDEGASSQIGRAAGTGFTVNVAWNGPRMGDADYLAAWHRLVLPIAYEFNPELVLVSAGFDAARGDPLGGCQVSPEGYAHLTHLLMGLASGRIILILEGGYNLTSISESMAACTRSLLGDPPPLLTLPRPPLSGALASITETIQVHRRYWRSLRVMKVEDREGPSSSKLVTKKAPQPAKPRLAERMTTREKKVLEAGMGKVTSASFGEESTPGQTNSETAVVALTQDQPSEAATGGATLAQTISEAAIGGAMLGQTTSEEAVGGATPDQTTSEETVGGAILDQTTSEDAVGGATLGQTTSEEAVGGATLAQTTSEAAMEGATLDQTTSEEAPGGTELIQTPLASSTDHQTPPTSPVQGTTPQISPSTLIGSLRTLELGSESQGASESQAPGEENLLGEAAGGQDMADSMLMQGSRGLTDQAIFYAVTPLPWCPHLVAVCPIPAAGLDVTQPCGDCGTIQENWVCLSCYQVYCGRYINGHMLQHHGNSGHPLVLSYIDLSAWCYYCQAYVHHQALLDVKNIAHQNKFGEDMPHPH

Histone deacetylase 1 = Histone deacetylase 1 (Homo sapiens, UniProt Q13547); assay: Inhibition of recombinant human His tagged HDAC1 expressed in baculovirus infected insect cells assessed as decrease in deacetylation of FLUOR DE LYS Green substrate preincubated for 10 mins followed by substrate addition and measured after 30 mins by fluorescence based assay
SMMC-7721 [16] = assay: Antiproliferative activity against human SMMC7721 cells assessed as growth inhibition at 2 uM after 72 hrs by CCK-8 assay relative to control; assay type: functional; settings: SMMC-7721, 72 h, read-out: GI
Histone deacetylase 8 = target: T2, Histone deacetylase 8 (Homo sapiens, UniProt Q9BY41); assay: Inhibition of recombinant human HDAC8 assessed as decrease in deacetylation of FLUOR DE LYS substrate preincubated for 10 mins followed by substrate addition and measured after 30 mins by fluorescence based assay
T2 sequence (Q9BY41 whole entry): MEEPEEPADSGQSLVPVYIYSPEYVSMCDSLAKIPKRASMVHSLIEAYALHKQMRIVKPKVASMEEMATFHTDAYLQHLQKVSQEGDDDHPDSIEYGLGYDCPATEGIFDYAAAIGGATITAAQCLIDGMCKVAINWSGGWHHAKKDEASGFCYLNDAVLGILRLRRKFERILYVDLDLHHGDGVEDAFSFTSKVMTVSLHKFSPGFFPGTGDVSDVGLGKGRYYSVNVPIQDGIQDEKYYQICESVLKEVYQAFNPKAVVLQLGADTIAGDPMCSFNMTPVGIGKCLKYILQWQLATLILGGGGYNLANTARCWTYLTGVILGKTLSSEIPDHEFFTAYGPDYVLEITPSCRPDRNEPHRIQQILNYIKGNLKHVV

Histone deacetylase 2 = Histone deacetylase 2 (Homo sapiens, UniProt Q92769); assay: Inhibition of recombinant human HDAC2 assessed as decrease in deacetylation of FLUOR DE LYS Green substrate preincubated for 10 mins followed by substrate addition and measured after 30 mins by fluorescence based assay
SMMC-7721 [17] = assay: Antiproliferative activity against human SMMC7721 cells assessed as decrease in cell viability after 72 hrs by CCK-8 assay; assay type: functional, cell-based; settings: SMMC-7721, 72 h; procedure, shortened: as §1

Histone deacetylase 2, sequence (Q92769 whole entry): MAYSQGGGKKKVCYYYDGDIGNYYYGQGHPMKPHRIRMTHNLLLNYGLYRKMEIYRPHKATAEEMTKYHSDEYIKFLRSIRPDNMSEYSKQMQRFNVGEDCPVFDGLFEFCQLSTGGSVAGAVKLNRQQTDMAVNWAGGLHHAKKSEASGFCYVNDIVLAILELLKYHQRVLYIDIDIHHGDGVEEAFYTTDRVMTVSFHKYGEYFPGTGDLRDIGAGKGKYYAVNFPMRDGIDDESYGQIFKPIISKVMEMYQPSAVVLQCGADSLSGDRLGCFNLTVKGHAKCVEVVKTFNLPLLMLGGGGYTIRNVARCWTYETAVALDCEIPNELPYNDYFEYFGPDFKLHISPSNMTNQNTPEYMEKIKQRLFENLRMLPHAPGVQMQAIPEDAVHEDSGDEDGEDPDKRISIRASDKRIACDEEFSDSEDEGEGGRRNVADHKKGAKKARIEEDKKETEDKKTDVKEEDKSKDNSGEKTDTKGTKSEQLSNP
Histone deacetylase 3/NCoR1, sequence (O15379 whole entry): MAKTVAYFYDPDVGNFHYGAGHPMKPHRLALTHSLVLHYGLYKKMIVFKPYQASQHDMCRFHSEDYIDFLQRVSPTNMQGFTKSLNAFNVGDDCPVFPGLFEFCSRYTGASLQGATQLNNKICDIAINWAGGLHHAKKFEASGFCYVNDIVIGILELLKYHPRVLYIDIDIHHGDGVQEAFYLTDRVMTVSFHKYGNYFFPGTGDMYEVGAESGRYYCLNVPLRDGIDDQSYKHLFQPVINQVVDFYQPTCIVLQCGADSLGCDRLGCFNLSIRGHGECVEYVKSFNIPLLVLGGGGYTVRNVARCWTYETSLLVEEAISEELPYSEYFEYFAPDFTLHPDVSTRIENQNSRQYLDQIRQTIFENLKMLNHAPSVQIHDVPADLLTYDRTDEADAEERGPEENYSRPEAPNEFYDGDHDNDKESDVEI
Histone deacetylase 3/NCoR1, sequence (O75376 whole entry, further chain): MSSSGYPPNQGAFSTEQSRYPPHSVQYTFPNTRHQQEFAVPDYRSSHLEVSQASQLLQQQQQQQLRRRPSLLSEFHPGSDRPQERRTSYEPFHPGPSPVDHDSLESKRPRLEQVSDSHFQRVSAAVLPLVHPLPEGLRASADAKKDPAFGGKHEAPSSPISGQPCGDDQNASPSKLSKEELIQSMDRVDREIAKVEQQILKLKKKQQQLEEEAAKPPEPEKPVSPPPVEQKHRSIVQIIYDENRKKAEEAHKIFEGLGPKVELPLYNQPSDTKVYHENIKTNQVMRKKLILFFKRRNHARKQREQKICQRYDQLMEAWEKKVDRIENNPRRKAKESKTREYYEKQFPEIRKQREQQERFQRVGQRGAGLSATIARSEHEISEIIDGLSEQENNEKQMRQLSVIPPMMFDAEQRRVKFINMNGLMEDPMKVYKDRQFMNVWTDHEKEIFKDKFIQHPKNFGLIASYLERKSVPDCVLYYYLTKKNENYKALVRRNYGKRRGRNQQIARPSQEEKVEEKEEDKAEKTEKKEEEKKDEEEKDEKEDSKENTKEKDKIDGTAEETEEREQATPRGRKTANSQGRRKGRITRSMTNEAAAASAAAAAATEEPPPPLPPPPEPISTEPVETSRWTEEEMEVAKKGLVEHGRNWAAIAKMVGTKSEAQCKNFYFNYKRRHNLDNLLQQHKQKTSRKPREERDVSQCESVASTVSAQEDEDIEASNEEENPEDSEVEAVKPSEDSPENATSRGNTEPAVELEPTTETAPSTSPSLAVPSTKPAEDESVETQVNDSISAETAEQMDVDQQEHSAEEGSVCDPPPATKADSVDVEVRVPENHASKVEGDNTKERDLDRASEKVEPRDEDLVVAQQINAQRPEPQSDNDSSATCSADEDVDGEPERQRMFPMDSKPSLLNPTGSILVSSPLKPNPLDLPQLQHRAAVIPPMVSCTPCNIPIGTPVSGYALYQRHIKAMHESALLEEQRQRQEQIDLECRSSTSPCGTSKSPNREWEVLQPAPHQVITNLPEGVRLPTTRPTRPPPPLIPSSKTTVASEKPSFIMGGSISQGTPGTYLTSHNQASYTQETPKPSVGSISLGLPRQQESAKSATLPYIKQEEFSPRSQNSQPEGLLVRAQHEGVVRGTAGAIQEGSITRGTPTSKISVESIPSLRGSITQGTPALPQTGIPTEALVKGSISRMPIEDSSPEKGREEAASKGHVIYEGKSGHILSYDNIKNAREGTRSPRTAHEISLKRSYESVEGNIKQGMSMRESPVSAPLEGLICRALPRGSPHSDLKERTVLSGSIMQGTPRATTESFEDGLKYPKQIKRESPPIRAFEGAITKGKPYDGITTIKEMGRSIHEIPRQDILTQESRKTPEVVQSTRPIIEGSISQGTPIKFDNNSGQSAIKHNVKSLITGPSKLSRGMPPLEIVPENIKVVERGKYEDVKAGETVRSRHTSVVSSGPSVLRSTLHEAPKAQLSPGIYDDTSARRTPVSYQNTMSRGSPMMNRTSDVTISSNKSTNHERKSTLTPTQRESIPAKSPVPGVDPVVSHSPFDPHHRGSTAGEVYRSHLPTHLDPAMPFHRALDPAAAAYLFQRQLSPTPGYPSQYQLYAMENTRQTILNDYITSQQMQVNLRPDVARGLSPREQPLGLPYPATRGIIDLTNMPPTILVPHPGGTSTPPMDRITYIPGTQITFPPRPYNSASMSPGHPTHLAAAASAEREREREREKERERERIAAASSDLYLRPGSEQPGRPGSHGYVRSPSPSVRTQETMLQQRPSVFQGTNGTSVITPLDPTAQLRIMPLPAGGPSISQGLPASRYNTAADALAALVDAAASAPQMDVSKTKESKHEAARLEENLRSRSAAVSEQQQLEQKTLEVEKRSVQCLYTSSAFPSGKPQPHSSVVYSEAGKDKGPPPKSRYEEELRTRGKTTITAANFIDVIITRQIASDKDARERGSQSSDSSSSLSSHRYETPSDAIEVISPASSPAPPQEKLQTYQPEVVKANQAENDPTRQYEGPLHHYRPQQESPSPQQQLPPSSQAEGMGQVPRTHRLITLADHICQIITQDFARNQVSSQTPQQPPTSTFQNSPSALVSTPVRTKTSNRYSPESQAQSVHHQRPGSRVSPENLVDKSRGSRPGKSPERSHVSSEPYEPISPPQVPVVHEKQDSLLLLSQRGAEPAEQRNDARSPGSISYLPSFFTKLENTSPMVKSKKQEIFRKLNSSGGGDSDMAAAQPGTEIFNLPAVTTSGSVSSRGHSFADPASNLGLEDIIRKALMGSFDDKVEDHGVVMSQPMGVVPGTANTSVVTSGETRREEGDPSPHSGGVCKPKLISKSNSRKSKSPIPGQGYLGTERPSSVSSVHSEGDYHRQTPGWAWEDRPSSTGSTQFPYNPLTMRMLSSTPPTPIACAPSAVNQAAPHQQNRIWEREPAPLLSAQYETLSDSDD
Histone deacetylase 1, sequence (Q13547 whole entry): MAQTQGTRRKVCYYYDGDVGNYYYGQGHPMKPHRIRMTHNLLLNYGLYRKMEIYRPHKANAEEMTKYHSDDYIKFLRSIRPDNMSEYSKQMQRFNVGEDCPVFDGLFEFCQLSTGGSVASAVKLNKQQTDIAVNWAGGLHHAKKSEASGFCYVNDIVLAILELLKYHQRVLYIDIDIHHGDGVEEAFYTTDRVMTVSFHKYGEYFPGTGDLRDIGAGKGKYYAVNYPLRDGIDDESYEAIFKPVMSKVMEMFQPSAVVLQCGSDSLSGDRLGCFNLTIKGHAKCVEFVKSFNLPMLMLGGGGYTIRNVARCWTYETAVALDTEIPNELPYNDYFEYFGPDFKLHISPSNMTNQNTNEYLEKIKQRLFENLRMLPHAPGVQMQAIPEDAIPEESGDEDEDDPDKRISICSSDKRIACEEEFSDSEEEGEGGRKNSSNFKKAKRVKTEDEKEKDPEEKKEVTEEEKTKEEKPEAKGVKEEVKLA

| Structure (SMILES) | inhibition of growth at 8 µM (HCT-116 [1]) [%] | IC50 (NIH3T3) [nM] | IC50 (HeLa [2]) [nM] | IC50 (HCT-116 [3]) [nM] | inhibition of growth at 2 µM (HCT-116 [4]) [%] | inhibition of growth at 2 µM (A-375 [5]) [%] | inhibition of growth at 8 µM (SMMC-7721 [6]) [%] | IC50 (A-375 [7]) [nM] | IC50 (Histone deacetylase) [nM] | inhibition of growth at 8 µM (A549 [8]) [%] | inhibition of growth at 8 µM (HeLa [9]) [%] | inhibition of growth at 8 µM (A-375 [10]) [%] | inhibition of growth at 2 µM (A549 [11]) [%] | inhibition of growth at 2 µM (HeLa [12]) [%] | IC50 (A549 [13]) [nM] | IC50 [14] [nM] | IC50 [15] [nM] | IC50 (Histone deacetylase 1) [nM] | inhibition of growth at 2 µM (SMMC-7721 [16]) [%] | IC50 (SMMC-7721 [17]) [nM] | also measured |
| --- | --- | --- | --- | --- | --- | --- | --- | --- | --- | --- | --- | --- | --- | --- | --- | --- | --- | --- | --- | --- | --- |
| Nc1ccccc1NC(=O)c1ccc(CSc2nccc(C(F)(F)F)n2)cc1 | 93.1 | 1850 | 1140 | 1140 | 82.7 | 54.4 | 80.6 | 1550 | 1995 | 95.1 | 83.4 | 80.1 | 75.4 | 68.3 | 970 | 274 | > 32000 | 11 | 66.1 | 1890 | IC50 (Histone deacetylase 8): > 32000 nM; IC50 (Histone deacetylase 2): 441 nM |
| Cc1cc(C)cc(SCc2ccc(C(=O)Nc3ccccc3N)cc2)c1 | 72.9 | 3340 | 2090 | 2490 | 3.22 | 48.5 | 85.1 | 3670 | 10720 | 78.5 | 78.8 | 74.7 | 33.3 | 40.1 | 2890 | 381 | > 32000 | 20 | 29.1 | 2760 | IC50 (Histone deacetylase 8): > 32000 nM; IC50 (Histone deacetylase 2): 139 nM |
| Nc1ccccc1NC(=O)c1ccc(CSCCc2ccccc2)cc1 | 81.3 |  | 6430 | 2810 | 30.5 | 21.8 | 77.9 | 2860 |  | 84.1 | 74.8 | 69.9 | 44.9 | 27.7 | 3250 |  |  |  | 28.1 | 4880 |  |
| Cc1ccc(SCc2ccc(C(=O)Nc3ccccc3N)cc2)cc1 | 84 |  | 4250 | 2630 | 74.8 | 17.5 | 82.7 | 3700 |  | 78.3 | 79.2 | 67 | 40.5 | 33.8 | 3270 |  |  |  | 25.1 | 3740 |  |
